Assay results from ChEMBL document CHEMBL4689842, “EUbOPEN Chemogenomics Library wave 1” (2021).

Tested on: U2OS
Assay: Multiplex assay against U2OS
Format: toxicity, cell-based
Conditions: human
How it was run: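 With compound added, live cells were imaged on a CQ1 microscope at 37°C and 5% CO2; staining with Hoechst33342, BioTracker Green Microtubule Cytoskeleton Dye, MitoTracker Red and Annexin V Alexa Fluor 680 had been done at seeding. The CellPathfinder machine-learning gating scheme split cells into Hoechst high-intensity objects or normal cells, normal cells into healthy, pyknosed or fragmented nuclei, and pyknosed cells into mitotic or apoptotic. The tubulin, mitochondrial-mass and membrane-permeability phenotypes are per cents of healthy-nucleus cells.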

[1] = 12 h, 1 µM, compound concentration 1 uM, replicate 1
[2] = 12 h, 1 µM, compound concentration 1 uM, replicate 2
[3] = 12 h, 10 µM, compound concentration 10 uM, replicate 1
[4] = 12 h, 10 µM, compound concentration 10 uM, replicate 2
[5] = 24 h, 1 µM, compound concentration 1 uM, replicate 1
[6] = 24 h, 1 µM, compound concentration 1 uM, replicate 2
[7] = 24 h, 10 µM, compound concentration 10 uM, replicate 1
[8] = 24 h, 10 µM, compound concentration 10 uM, replicate 2
[9] = 48 h, 1 µM, compound concentration 1 uM, replicate 1
[10] = 48 h, 1 µM, compound concentration 1 uM, replicate 2
[11] = 48 h, 10 µM, compound concentration 10 uM, replicate 1
[12] = 48 h, 10 µM, compound concentration 10 uM, replicate 2

SMILES: O=C(Nc1cccnn1)N1CCC(=Cc2cccc(Oc3ccc(C(F)(F)F)cn3)c2)CC1
- Population Apoptotic (%) [1]: 36%
- Population Fragmented Nuclei (%) [1]: 1%
- Population Healthy Nuclei (%) [1]: 87%
- Population Hoechst High Intensity Objects (%) [1]: 3%
- Population Membrane Permeable-Phenotype (%) [1]: 33%
- Population Mitochondria Different-Phenotype (%) [1]: 5%
- Population Mitotic Cells (%) [1]: 63%
- Population Normal (%) [1]: 96%
- Population Pyknosed Nuclei (%) [1]: 10%
- Population Tubulin-Different-Phenotype (%) [1]: 26%
- Total Cell Count [1]: 187
- Population Apoptotic (%) [2]: 14%
- Population Fragmented Nuclei (%) [2]: 13%
- Population Healthy Nuclei (%) [2]: 78%
- Population Hoechst High Intensity Objects (%) [2]: 16%
- Population Membrane Permeable-Phenotype (%) [2]: 30%
- Population Mitochondria Different-Phenotype (%) [2]: 24%
- Population Mitotic Cells (%) [2]: 85%
- Population Normal (%) [2]: 83%
- Population Pyknosed Nuclei (%) [2]: 7%
- Population Tubulin-Different-Phenotype (%) [2]: 18%
- Total Cell Count [2]: 101
- Population Apoptotic (%) [3]: 83%
- Population Fragmented Nuclei (%) [3]: 4%
- Population Healthy Nuclei (%) [3]: 92%
- Population Hoechst High Intensity Objects (%) [3]: 3%
- Population Membrane Permeable-Phenotype (%) [3]: 8%
- Population Mitochondria Different-Phenotype (%) [3]: 22%
- Population Mitotic Cells (%) [3]: 16%
- Population Normal (%) [3]: 96%
- Population Pyknosed Nuclei (%) [3]: 3%
- Population Tubulin-Different-Phenotype (%) [3]: 22%
- Total Cell Count [3]: 311
- Population Apoptotic (%) [4]: 0%
- Population Fragmented Nuclei (%) [4]: 8%
- Population Healthy Nuclei (%) [4]: 91%
- Population Hoechst High Intensity Objects (%) [4]: 15%
- Population Membrane Permeable-Phenotype (%) [4]: 12%
- Population Mitochondria Different-Phenotype (%) [4]: 24%
- Population Mitotic Cells (%) [4]: 0%
- Population Normal (%) [4]: 84%
- Population Pyknosed Nuclei (%) [4]: 0%
- Population Tubulin-Different-Phenotype (%) [4]: 16%
- Total Cell Count [4]: 336
- Population Apoptotic (%) [5]: 18%
- Population Fragmented Nuclei (%) [5]: 2%
- Population Healthy Nuclei (%) [5]: 83%
- Population Hoechst High Intensity Objects (%) [5]: 2%
- Population Membrane Permeable-Phenotype (%) [5]: 21%
- Population Mitochondria Different-Phenotype (%) [5]: 11%
- Population Mitotic Cells (%) [5]: 81%
- Population Normal (%) [5]: 97%
- Population Pyknosed Nuclei (%) [5]: 14%
- Population Tubulin-Different-Phenotype (%) [5]: 17%
- Total Cell Count [5]: 250
- Population Apoptotic (%) [6]: 27%
- Population Fragmented Nuclei (%) [6]: 10%
- Population Healthy Nuclei (%) [6]: 79%
- Population Hoechst High Intensity Objects (%) [6]: 14%
- Population Membrane Permeable-Phenotype (%) [6]: 19%
- Population Mitochondria Different-Phenotype (%) [6]: 22%
- Population Mitotic Cells (%) [6]: 72%
- Population Normal (%) [6]: 85%
- Population Pyknosed Nuclei (%) [6]: 10%
- Population Tubulin-Different-Phenotype (%) [6]: 11%
- Total Cell Count [6]: 114
- Population Apoptotic (%) [7]: 33%
- Population Fragmented Nuclei (%) [7]: 2%
- Population Healthy Nuclei (%) [7]: 95%
- Population Hoechst High Intensity Objects (%) [7]: 3%
- Population Membrane Permeable-Phenotype (%) [7]: 5%
- Population Mitochondria Different-Phenotype (%) [7]: 20%
- Population Mitotic Cells (%) [7]: 66%
- Population Normal (%) [7]: 96%
- Population Pyknosed Nuclei (%) [7]: 2%
- Population Tubulin-Different-Phenotype (%) [7]: 26%
- Total Cell Count [7]: 221
- Population Apoptotic (%) [8]: 83%
- Population Fragmented Nuclei (%) [8]: 4%
- Population Healthy Nuclei (%) [8]: 89%
- Population Hoechst High Intensity Objects (%) [8]: 7%
- Population Membrane Permeable-Phenotype (%) [8]: 8%
- Population Mitochondria Different-Phenotype (%) [8]: 31%
- Population Mitotic Cells (%) [8]: 16%
- Population Normal (%) [8]: 92%
- Population Pyknosed Nuclei (%) [8]: 5%
- Population Tubulin-Different-Phenotype (%) [8]: 14%
- Total Cell Count [8]: 231

SMILES: CCOC(=O)c1c(C)[nH]c2ccc3c(c12)CN1CCc2cc(OC)ccc2C1O3 (stereo unspecified)
- Population Apoptotic (%) [1]: 72%
- Population Fragmented Nuclei (%) [1]: 9%
- Population Healthy Nuclei (%) [1]: 81%
- Population Hoechst High Intensity Objects (%) [1]: 5%
- Population Membrane Permeable-Phenotype (%) [1]: 6%
- Population Mitochondria Different-Phenotype (%) [1]: 78%
- Population Mitotic Cells (%) [1]: 27%
- Population Normal (%) [1]: 94%
- Population Pyknosed Nuclei (%) [1]: 8%
- Population Tubulin-Different-Phenotype (%) [1]: 72%
- Total Cell Count [1]: 123
- Population Apoptotic (%) [2]: 9%
- Population Healthy Nuclei (%) [2]: 76%
- Population Hoechst High Intensity Objects (%) [2]: 9%
- Population Membrane Permeable-Phenotype (%) [2]: 3%
- Population Mitochondria Different-Phenotype (%) [2]: 70%
- Population Mitotic Cells (%) [2]: 90%
- Population Normal (%) [2]: 90%
- Population Pyknosed Nuclei (%) [2]: 14%
- Population Tubulin-Different-Phenotype (%) [2]: 62%
- Total Cell Count [2]: 65
- Population Apoptotic (%) [3]: 73%
- Population Fragmented Nuclei (%) [3]: 9%
- Population Healthy Nuclei (%) [3]: 68%
- Population Hoechst High Intensity Objects (%) [3]: 5%
- Population Membrane Permeable-Phenotype (%) [3]: 68%
- Population Mitotic Cells (%) [3]: 26%
- Population Normal (%) [3]: 94%
- Total Cell Count [3]: 135
- Population Apoptotic (%) [4]: 80%
- Population Fragmented Nuclei (%) [4]: 2%
- Population Healthy Nuclei (%) [4]: 75%
- Population Hoechst High Intensity Objects (%) [4]: 11%
- Population Membrane Permeable-Phenotype (%) [4]: 70%
- Population Mitochondria Different-Phenotype (%) [4]: 100%
- Population Mitotic Cells (%) [4]: 20%
- Population Normal (%) [4]: 88%
- Population Pyknosed Nuclei (%) [4]: 22%
- Population Tubulin-Different-Phenotype (%) [4]: 100%
- Total Cell Count [4]: 84
- Population Apoptotic (%) [5]: 41%
- Population Fragmented Nuclei (%) [5]: 8%
- Population Healthy Nuclei (%) [5]: 79%
- Population Hoechst High Intensity Objects (%) [5]: 5%
- Population Membrane Permeable-Phenotype (%) [5]: 3%
- Population Mitochondria Different-Phenotype (%) [5]: 68%
- Population Mitotic Cells (%) [5]: 58%
- Population Normal (%) [5]: 94%
- Population Pyknosed Nuclei (%) [5]: 12%
- Population Tubulin-Different-Phenotype (%) [5]: 40%
- Total Cell Count [5]: 127
- Population Apoptotic (%) [6]: 8%
- Population Fragmented Nuclei (%) [6]: 9%
- Population Healthy Nuclei (%) [6]: 75%
- Population Membrane Permeable-Phenotype (%) [6]: 1%
- Population Mitochondria Different-Phenotype (%) [6]: 58%
- Population Mitotic Cells (%) [6]: 91%
- Population Pyknosed Nuclei (%) [6]: 14%
- Population Tubulin-Different-Phenotype (%) [6]: 35%
- Total Cell Count [6]: 65
- Population Apoptotic (%) [7]: 90%
- Population Fragmented Nuclei (%) [7]: 13%
- Population Healthy Nuclei (%) [7]: 49%
- Population Hoechst High Intensity Objects (%) [7]: 4%
- Population Membrane Permeable-Phenotype (%) [7]: 78%
- Population Mitochondria Different-Phenotype (%) [7]: 100%
- Population Mitotic Cells (%) [7]: 9%
- Population Normal (%) [7]: 95%
- Population Pyknosed Nuclei (%) [7]: 37%
- Population Tubulin-Different-Phenotype (%) [7]: 100%
- Total Cell Count [7]: 143
- Population Apoptotic (%) [8]: 89%
- Population Fragmented Nuclei (%) [8]: 6%
- Population Healthy Nuclei (%) [8]: 52%
- Population Hoechst High Intensity Objects (%) [8]: 11%
- Population Membrane Permeable-Phenotype (%) [8]: 83%
- Population Mitotic Cells (%) [8]: 10%
- Population Normal (%) [8]: 88%
- Population Pyknosed Nuclei (%) [8]: 41%
- Total Cell Count [8]: 87
- Population Apoptotic (%) [9]: 44%
- Population Fragmented Nuclei (%) [9]: 7%
- Population Healthy Nuclei (%) [9]: 83%
- Population Hoechst High Intensity Objects (%) [9]: 2%
- Population Membrane Permeable-Phenotype (%) [9]: 1%
- Population Mitochondria Different-Phenotype (%) [9]: 22%
- Population Mitotic Cells (%) [9]: 55%
- Population Normal (%) [9]: 97%
- Population Pyknosed Nuclei (%) [9]: 9%
- Population Tubulin-Different-Phenotype (%) [9]: 13%
- Total Cell Count [9]: 115
- Population Apoptotic (%) [10]: 41%
- Population Fragmented Nuclei (%) [10]: 8%
- Population Healthy Nuclei (%) [10]: 81%
- Population Hoechst High Intensity Objects (%) [10]: 7%
- Population Membrane Permeable-Phenotype (%) [10]: 9%
- Population Mitochondria Different-Phenotype (%) [10]: 27%
- Population Mitotic Cells (%) [10]: 58%
- Population Normal (%) [10]: 92%
- Population Pyknosed Nuclei (%) [10]: 10%
- Population Tubulin-Different-Phenotype (%) [10]: 19%
- Total Cell Count [10]: 67
- Population Apoptotic (%) [11]: 100%
- Population Fragmented Nuclei (%) [11]: 13%
- Population Healthy Nuclei (%) [11]: 50%
- Population Hoechst High Intensity Objects (%) [11]: 6%
- Population Membrane Permeable-Phenotype (%) [11]: 88%
- Population Mitotic Cells (%) [11]: 0%
- Population Normal (%) [11]: 93%
- Population Pyknosed Nuclei (%) [11]: 35%
- Population Tubulin-Different-Phenotype (%) [11]: 100%
- Total Cell Count [11]: 196
- Population Apoptotic (%) [12]: 84%
- Population Fragmented Nuclei (%) [12]: 14%
- Population Healthy Nuclei (%) [12]: 45%
- Population Hoechst High Intensity Objects (%) [12]: 14%
- Population Membrane Permeable-Phenotype (%) [12]: 81%
- Population Mitochondria Different-Phenotype (%) [12]: 100%
- Population Mitotic Cells (%) [12]: 15%
- Population Normal (%) [12]: 85%
- Population Pyknosed Nuclei (%) [12]: 39%
- Population Tubulin-Different-Phenotype (%) [12]: 95%
- Total Cell Count [12]: 121
